Converted amounts (≈) assume the structure as drawn. “And” between values parts separate entries of the source, which are not always exact repeats. Equal entries are not always repeated. “Also recorded” adds a separate entry of the source. Where two headings read alike, the source gives them in different places. Marks after values point to notes of the source that are not given here.
Columns and labels:
H. pylori strain 26695 [1] = assay: Minimal inhibitory concentration; format: cell-based, Helicobacter pylori
Summary of the method: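 Strain ATCC 26695 revived from glycerol stock on BHI agar with 10% FBS and 1% selective supplement. Twofold compound dilutions (DMSO or water stocks) mixed 1:1 with inoculated double-strength BHI (20% FBS, 2% supplement; ~0.05 OD600, 4×10^4 CFU/mL final). Shaken at 120 rpm, 37 °C, microaerophilic; OD600 read at 0, 4, 8 and 24 h. Viability checked with Christensen's urea broth (4 h, aerobic, 37 °C). MIC taken at ≥90% inhibition; triplicates, kanamycin and DMSO controls.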

[2] = biological target: PNP from Helicobacter pylori strain 26695 (HpPNP) (Helicobacter pylori, UniProt P56463); assay: Inhibition of H. pylori PNP, direct spectrophotometric phosphorolysis assay; format: biochemical; details: m7Guo variable substrate, 50 mM phosphate; for inhibition model describing the data: model chosen by F test / AIC; for alpha = Kiu/Kic: mixed inhibition model, 25 °C, pH 7.0
[3] = Solubility: concentration of dissolved inhibitor in filtered supernatants; format: physicochemical; details: for solubility: water, kinetic from dmso stock; for maximal tested concentration of the fully dissolved compound: in the cell culture experiment, filtered supernatant
Summary of the method: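 DMSO stocks (10 mM) diluted with water to the planned concentrations. Precipitate removed with sterile 0.22 µm syringe filters. Dissolved concentration in the filtrate measured by UV absorbance: ε261 10,900 M−1 cm−1 for the 6-benzyloxy analogue, ε299 18,000 M−1 cm−1 for 6-benzylthio analogues.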

H. pylori PNP = details: read-out: inhibition constant; competitive vs. nucleoside substrate; cited from earlier work
H. pylori strain 26695 [4] = details: cited from earlier work
H. pylori 26695 strain = assay: Checkerboard assay of 6BnS-2Cl-Pu with metronidazole; format: cell-based, Helicobacter pylori; details: single agent, concentration giving about 90% inhibition or more
Summary of the method: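 Sub-MIC checkerboard against strain 26695 with metronidazole (range chosen from the EUCAST MIC). Test-compound gradient 3.0–10.0. Single agents added at 2× and combinations at 4× each, with inoculated double-strength BHI (~0.05 OD600, 4×10^4 CFU/mL final). Shaken at 120 rpm, 37 °C, microaerophilic. […] FICI = MICA/MICa + MICB/MICb.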

[5] = Helicobacter pylori, 26695, 24 h

PNP from Helicobacter pylori strain 26695 (HpPNP), sequence (P56463 whole entry): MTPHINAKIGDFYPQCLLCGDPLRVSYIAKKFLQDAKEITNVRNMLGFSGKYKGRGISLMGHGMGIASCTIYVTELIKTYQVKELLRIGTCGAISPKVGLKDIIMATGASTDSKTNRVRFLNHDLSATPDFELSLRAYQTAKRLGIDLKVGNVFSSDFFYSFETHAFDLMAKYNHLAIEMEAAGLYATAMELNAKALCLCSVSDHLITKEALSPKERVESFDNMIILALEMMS

Row | SMILES | MIC (H. pylori strain 26695 [1]; [5]) | inhibition model describing the data [2] | alpha = Kiu/Kic [2] | solubility [3] | further results
1 | Clc1nc(Cl)c2[nH]cnc2n1 [2,6-diCl-Pu, 2,6-dichloropurine] | 2500 µM (≈ 473 µg/mL) | non-competitive | 1.17 ± 0.44 | 236 µg/mL and 1250 µM | MIC (H. pylori strain 26695 [1]; Helicobacter pylori, 26695): 2500 µM (≈ 473 µg/mL); solubility in water ([3]; 10 mM stock in milli-Q water and 2-fold dilutions, no precipitate): good solubility in water; also recorded: well soluble in water
2 | Clc1nc(OCc2ccccc2)c2[nH]cnc2n1 [6BnO-2Cl-Pu, 6-benzyloxy-2-chloropurine] |  | mixed inhibition model | 0.25 ± 0.12 | 25 µg/mL and 95 µM | maximal tested concentration of the fully dissolved compound [3]: 0.095 mM
3 | Clc1nc(SCc2ccccc2)c2[nH]cnc2n1 [6BnS-2Cl-Pu, 6-benzylthio-2-chloropurine] | 69 µg/mL and 250 µM | probably a mixed type | 0.16 ± 0.15 | 11.1 µg/mL and 40 µM | H. pylori 26695 cell culture growth inhibition (H. pylori strain 26695 [1]; solution prepared as 0.25 mM but partially precipitated): full inhibition; also recorded: Complete growth inhibition; maximal tested concentration of the fully dissolved compound [3]: 0.040 mM
4 | c1ccc(CSc2ncnc3nc[nH]c23)cc1 [6BnS-Pu, 6-benzylthiopurine] | 48 µg/mL and 200 µM | non-competitive | 1.07 ± 0.27 | 21 µg/mL and 85 µM | H. pylori 26695 strain growth inhibition (H. pylori strain 26695 [1]; prepared as 200 µM but partially precipitated): completely inhibited
5 | Nc1ncnc2c([C@@H]3O[C@H](CO)[C@@H](O)[C@H]3O)[nH]nc12 [Formycin A] |  |  |  |  | Ki (H. pylori PNP): 14 ± 1.7 µM
6 | NC[C@H]1O[C@H](O[C@H]2[C@H](O)[C@@H](O[C@H]3O[C@H](CO)[C@@H](O)[C@H](N)[C@H]3O)[C@H](N)C[C@@H]2N)[C@H](O)[C@@H](O)[C@@H]1O [kanamycin, Kanamycin] |  |  |  |  | % of H. pylori cell culture inhibition (H. pylori strain 26695 [1]; 25 µg/mL (52 µM), positive control, not the maximal solubility): 92–96%; MIC (H. pylori strain 26695 [4]): 0.5–64^f µg mL^−1; MIC (H. pylori strain 26695 [4]; converted from literature value): 1.1 to 132 µM
7 | Cc1ncc([N+](=O)[O-])n1CCO [metronidazole] |  |  |  |  | MIC taken for FICI calculation (H. pylori 26695 strain): 2 µg/mL; MIC (H. pylori strain 26695 [4]; EUCAST): 8^f µg mL^−1; MIC (H. pylori strain 26695 [4]; converted from EUCAST value): 47 µM (≈ 8.04 µg/mL)

Source: article PMC9037209 (Journal of Enzyme Inhibition and Medicinal Chemistry, 2022)
